Article PMC5292677 (Leukemia, 2016)
Values joined by “and” are separate entries in the source; they are usually repeats but may differ in a detail not shown here. Identical values can stand only once. “Also recorded” adds a separate entry of the source.

Experiments:
JAK2 = details: cited from earlier work
[1] = system: patients with myelofibrosis; assay: MF-associated symptoms; assay type: in vivo, human
Summary of the method: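 Symptoms were self-rated on the Myelofibrosis Symptom Assessment Form at baseline, on Day 1 of Cycles 2 and 4, then every 3 cycles, during daily oral dosing in 28-day cycles. Evaluable patients had ≥1 cycle treated and a baseline symptom score >2. Each symptom was scored for ≥50% reduction, with a subgroup of patients pretreated with a JAK2 inhibitor.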

cytokines = assay: PD: plasma biomarkers; assay type: in vivo, human
Summary of the method: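 Predose plasma was drawn on Day 1 of Cycles 1–4. Eighty-eight cytokines/proteins were quantified on a multiplexed HumanMAP v2.0 panel. Analysis covered patients with ≥1 dose, a baseline value and ≥1 evaluable post-baseline sample.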

[2] = system: patients with myelofibrosis; assay: Hemoglobin/platelet response and transfusion status; assay type: in vivo, human
Summary of the method: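 Oral test compound was given QD or BID in continuous 28-day cycles. Hematologic response was scored by IWG-MRT criteria on Day 1 of Cycles 2, 3 and 4, then every 3 cycles. Transfusion dependence was defined as ≥6 units packed red cells in any rolling 12-week interval. Patients without transfusion in the 12 weeks before entry were classed transfusion-free at baseline.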

JAK2^V617F allele burden = assay: PD: JAK2V617F allele burden; assay type: in vivo, human
Summary of the method: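 JAK2 allele burden was sampled on Day 1 of Cycles 1, 2 and 4, then every 3 cycles, during continuous 28-day oral dosing. On-treatment values were compared with the predose baseline. Analysis covered patients with ≥1 dose, a baseline value and ≥1 evaluable post-baseline assessment.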

[3] = system: patients with myelofibrosis; assay: Bone marrow fibrosis grade; assay type: in vivo, human
Summary of the method: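 Adults with myelofibrosis took the oral test compound once or twice daily in continuous 28-day cycles. Bone marrow biopsies were taken at screening (within 28 days before first dose), on Day 1 of Cycle 4, then every 3 cycles, and read at each site. Fibrosis was graded 0–3 and categorized against baseline as improved ≥1 grade, stable, or worsened ≥1 grade.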

[4] = 21 patients, doses ⩾300 mg QD, following 4 cycles
[5] = individual patient with BMF improvement after 3 cycles, 125 mg QD
[6] = individual patients with BMF improvement after 3 cycles, 300 mg QD
[7] = patients without BMF improvement after 3 cycles (n=19)

C[C@H](Nc1cc(-c2cnn(C)c2)cc(Nc2cnccn2)n1)c1ccc(F)cc1 [NS-018]
Selectivity for JAK2 over JAK1 (JAK2): specificity of this agent for JAK2 over JAK1 | Median inhibitory concentration (JAK2; in vitro kinase assay): subnanomolar range | Reductions in symptom scores achieved in at least some patients ([1]; all symptoms measured): up to 100% | Mean MF-SAF scores ([1]; by Week 4, all 8 assessed symptoms, total evaluable population): reductions in mean MF-SAF scores | Mean MF-SAF symptom score ([1]; patients with previous JAK2 inhibitor treatment): reduction in mean score for all symptoms | B2M, CRP, IL-18, myeloperoxidase and TNFR2 plasma levels (cytokines; [4]): Dose-dependent downregulation | Erythropoietin, leptin and eotaxin-1 plasma levels (cytokines; [4]): dose-dependent upregulation | Tumor necrosis factor-α and IL-6 levels (cytokines; after 4 weeks of treatment): unchanged | Hemoglobin IWG-MRT clinical improvement ([2]; all cohorts): 4 patients | Hemoglobin improvement (⩾20 g/l increase) ([2]; all cohorts): 11 patients | Platelet IWG-MRT clinical improvement ([2]; all cohorts): 1 patients | Platelet improvement (100% increase) ([2]; all cohorts): 2 patients | Increase in Hb of ⩾20 g/l ([2]; individual patient with BMF improvement after 3 cycles, 75 mg QD): ✓ (not CI) | 100% increase in Plt count [2, 5]: ✓ (CI) | Increase in Hb of ⩾20 g/l [2, 5]: ✓ (not CI) | Increase in Hb of ⩾20 g/l ([2]; individual patients with BMF improvement after 3 cycles, 300 mg BID): ✓ (CI) | 100% increase in Plt count [2, 6]: ✓ (not CI) | Increase in Hb of ⩾20 g/l [2, 6]: ✓ (CI) | Increase in Hb of ⩾20 g/l ([2]; individual patients with BMF improvement after 3 cycles, 400 mg BID): ✓ (not CI) | Patients achieving transfusion independence ([2]; of the 10 patients transfusion dependent at baseline): 3 patients | Hemoglobin responses [2, 7]: 2 responses | Platelet responses [2, 7]: no platelet responses | JAK2^V617F allele burden during treatment (JAK2^V617F allele burden; JAK2^V617F-positive patients): largely unchanged; also recorded: remained similar to the baseline value in almost all patients | Patients with decrease in allele burden of ⩾25% (JAK2^V617F allele burden; at Cycle 7 in one and Cycle 16 in the other): 2 patients | Patients with improvement of ⩾1 BMF grade ([3]; after 3 cycles, 30 evaluable patients): 37% | Patients with unchanged BMF grade ([3]; after Cycle 3, 30 evaluable patients): 53% | Patients with BMF worsening ([3]; at completion of Cycle 3, 30 evaluable patients): 10% | Duration of BMF grade change ([3]; individual patient, 75 mg QD): 3 cycles | Duration of BMF grade change ([3]; individual patient, 125 mg QD): 12 cycles | Duration of BMF grade change ([3]; individual patient, 250 mg BID): 2 cycles | Duration of BMF grade change ([3]; individual patient, 400 mg QD): 6 cycles | Duration of BMF grade change ([3]; individual patients, 300 mg BID): 2 cycles and 1 cycles | Duration of BMF grade change ([3]; individual patients, 300 mg QD): 3 cycles and 39 cycles and 9 cycles | Duration of BMF grade change ([3]; individual patients, 400 mg BID): 1 cycles and 12 cycles | Patients with BMF improvement maintained for >12 weeks ([3]; of the 11 improved after 3 cycles): 5 patients | Patients achieving BMF improvement from baseline later in the study ([3]; of those with unchanged BMF grade after Cycle 3): 6 patients
